# Measured values gathered from unrelated publications.
# Lines come from different studies, so protocols differ.
# Cell line: MDA-MB-231
# Observed: cell growth or viability
Structure (SMILES),method,time,IC50
N.N.[Cl][Pt][Cl],,24 h,68.4 µM
COC1(C2CSC(=O)N2)CC2CC(CCC(C)C=CC=CCCC(C)=CC(=O)O2)O1 (stereo not shown),MTT,72 h,23.4 µM
O=C1[O][Pt]2([NH][C@@H]3CCCC[C@H]3[NH]2)[O]C1=O,MTT,96 h,2.6 µM
Cc1coc2c1c(=O)oc1c3ccccc3ccc21,SRB,72 h,10.3 µg/mL
CO[C@]1([C@@H]2CSC(=O)N2C)C[C@H]2C[C@@H](CC[C@H](C)/C=C\C=C\CC/C(C)=C\C(=O)O2)O1,MTT,72 h,19.9 µM
Cn1c(CCCC(=O)O)nc2cc(N(CCCl)CCCl)ccc21,MTT,,13.3 µM
Nc1cc(Cl)c(Cl)cc1N,,72 h,150 µM
CCC1(c2ccc(N)cc2)CCC(=O)NC1=O (stereo not shown),CCK-8,48 h,> 50 µM
Nc1cc(Br)c(Br)cc1N,,72 h,60 µM
C/C1=C/C(=O)O[C@@H]2C[C@@H](CC[C@H](C)/C=C\C=C\CC1)O[C@@](O)([C@@H]1CSC(=O)N1CO)C2,MTT,72 h,2.99 µM
COc1c(O)cc2oc3cc(O)c(CC=C(C)C)c(O)c3c(=O)c2c1CC=C(C)C,,48 h,20.7 µM
CO[C@]1([C@@H]2CSC(=O)N2Cc2ccccc2)C[C@H]2C[C@@H](CC[C@H](C)/C=C\C=C\CC/C(C)=C\C(=O)O2)O1,MTT,72 h,6.82 µM
N[C@@H](Cc1ccc(N(CCCl)CCCl)cc1)C(=O)O,CCK-8,48 h,> 50 µM
